According to ChEMBL document CHEMBL5053482, “Rapid Optimization of the Metabolic Stability of a Human Immunodeficiency Virus Type-1 Capsid Inhibitor Using a Multistep Computational Workflow” (J Med Chem, 2021):
Blank lines part the entries; values can stand above or below the compound they belong to. Calls of active or inactive are those of the source. The rule behind the calls is not given here.

How the values were obtained:
[1] = tested on: Human immunodeficiency virus 1; assay: Antiviral activity against HIV1 NL4-3 Env-deficient pseudotype virus infected in human U87.CD4.CCR5.CXCR4 cells assessed by reduction in viral infection in early stage measured after 48 hrs by luciferase activity based single-round infection assay; assay type: functional, organism-based
[2] = Cytotoxicity against in human U87.CD4.CCR5.CXCR4 cells assessed as reduction in cell viability measured after 48 hrs by CCK8 assay; assay type: cell-based; conditions: u87.cd4.ccr5.cxcr4, 48 h
Outline: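 U87 cells stably expressing CD4/CCR5 or CD4/CXCR4 were grown in a humidified 5% CO2 atmosphere at 37°C and seeded at 1.2 × 10^4 cells/well 24 h before treatment. Cells were exposed to compound (1mM-0.3μM) or DMSO for 48 h at 37°C, then to CCK-8 for 4 h at 37°C, and absorbance was read at 450 nm. Controls were untreated cells and 0.1% SDS-treated cells.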

[3] = tested on: Human immunodeficiency virus 1; assay: Binding affinity to hexameric C-terminal His-tagged HIV1 NL4-3 capsid protein A14C/E45C/W184A/M185A mutant expressed in Escherichia coli BL21 codon plus (DE3)RIL assessed as association rate constant by SPR analysis
Outline: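 Disulfide-stabilised CA hexamers, isolated by size exclusion after stepwise βME dialysis, amine-coupled at 100 μg/mL (10mM sodium acetate pH 5.0) to GLH chip; IgG b12 reference surface. 25 °C; running buffer PBS, 3% DMSO, 0.005% polysorbate 20, pH 7.4. One-shot kinetics of 1:4 serial dilutions from 5 or 2 μM, 100 μl/min, 1 min association, up to 5 min dissociation.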

[4] = Binding affinity to hexameric C-terminal His-tagged HIV1 NL4-3 capsid protein A14C/E45C/W184A/M185A mutant expressed in Escherichia coli BL21 codon plus (DE3)RIL assessed as dissociation constant by SPR analysis; parameters: species or system Human immunodeficiency virus 1
Outline: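 SPR at 25 °C using one-shot kinetics. Disulfide-stabilized CA hexamer was assembled by βME dialysis, isolated by SEC, and amine-coupled to a GLH chip at 100 μg/mL in 10 mM sodium acetate pH 5.0. An IgG b12 surface served as reference. Compound was injected as 1:4 serial dilutions from 5 or 2 μM in PBS with 3% DMSO and 0.005% polysorbate 20, pH 7.4, at 100 μl/min. Association was 1 min and dissociation up to 5 min.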

[5] = Therapeutic index, ratio of CC50 for cytotoxicity against human 87.CD4.CCR5.CXCR4 cells to IC50 for antiviral activity against HIV1 NL4-3 virus in human 87.CD4.CCR5.CXCR4 cells; assay type: toxicity, cell-based; conditions: read-out: TI
Outline: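 U87.CD4.CCR5/CXCR4 cells were seeded 24 h ahead and incubated 48 h at 37°C. Antiviral arm: p24-normalised single-round luciferase pseudovirus (pNL4-3-Luc+R-E− backbone, BG505 Env), luminescence read after lysis. […] Index is CC50 divided by IC50.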

[6] = tested on: Human immunodeficiency virus 1; assay: Binding affinity to C-terminal His-tagged HIV1 NL4-3 capsid protein N57A mutant expressed in Escherichia coli BL21 codon plus (DE3)RIL
[7] = tested on: Human immunodeficiency virus 1; assay: Binding affinity to C-terminal His-tagged HIV1 NL4-3 capsid protein M66A mutant expressed in Escherichia coli BL21 codon plus (DE3)RIL
[8] = tested on: Human immunodeficiency virus 1; assay: Binding affinity to C-terminal His-tagged HIV1 NL4-3 capsid protein K70A mutant expressed in Escherichia coli BL21 codon plus (DE3)RIL
[9] = Half life in human liver microsomes; assay type: ADME, Microsome
[10] = Human immunodeficiency virus 1, NL4-3, U87.CD4.CCR5.CXCR4, 48 h, read-out: IC50

IC50 ([1]; u87.cd4.ccr5.cxcr4): Not Active
Structure (SMILES): Cc1[nH]c2ccccc2c1CC(=O)N[C@H](Cc1ccccc1)C(=O)N(C)c1ccc2[nH]ncc2c1
CC50 [2]: Not Active

Structure (SMILES): CN(C(=O)C(Cc1ccccc1)NC(=O)Cc1c[nH]c2c(N)cccc12)c1ccccc1 (racemic)
Ka [3]: 5.62 10^5/M/s
Kd [4]: 189 nM
IC50 [1, 10]: 97.2 nM
CC50 ([2]; read-out: CC50): 83.5 µM
selectivity ratio [5]: 859
Activity [6]: inactive
Activity [7]: inactive
Activity [8]: inactive

Structure (SMILES): CN(C(=O)[C@H](Cc1ccccc1)NC(=O)Cc1n[nH]c2c(N)cccc12)c1ccc2[nH]ncc2c1
Ka [3]: 2.86 10^5/M/s
Kd [4]: 337 nM
IC50 [1, 10]: 279 nM
CC50 ([2]; read-out: CC50): 102 µM
selectivity ratio [5]: 365
t1/2 [9]: 102 min

Structure (SMILES): Cc1[nH]c2ccccc2c1CC(=O)NC(Cc1ccccc1)C(=O)N(C)c1ccc2[nH]ncc2c1 (racemic)
Ka [3]: 2.75 10^5/M/s
Kd [4]: 43.9 nM
IC50 [1, 10]: 38.3 nM
CC50 ([2]; read-out: CC50): 76.9 µM
selectivity ratio [5]: 2010
Activity [6]: inactive
Activity [7]: inactive
Activity [8]: inactive

IC50 ([1]; u87.cd4.ccr5.cxcr4): Not Active
Structure (SMILES): Cc1[nH]c2ccccc2c1CC(=O)N[C@H](Cc1ccccc1)C(=O)N(C)c1ccccc1
CC50 [2]: Not Active

IC50 ([1]; u87.cd4.ccr5.cxcr4): Not Active
Structure (SMILES): CN(C(=O)[C@@H](Cc1ccccc1)NC(=O)Cc1c[nH]c2c(N)cccc12)c1ccccc1
CC50 [2]: Not Active

Structure (SMILES): CN(C(=O)C(Cc1ccccc1)NC(=O)Cc1n[nH]c2c(N)cccc12)c1ccc2[nH]ncc2c1 (racemic)
Ka [3]: 2.2 10^5/M/s
Kd [4]: 494 nM
IC50 [1, 10]: 2420 nM
CC50 ([2]; read-out: CC50): 415 µM
selectivity ratio [5]: 171
Activity [6]: inactive
Activity [7]: inactive
Activity [8]: inactive

Structure (SMILES): Cc1[nH]c2ccccc2c1CC(=O)N[C@@H](Cc1ccccc1)C(=O)N(C)c1ccc2[nH]ncc2c1
Ka [3]: 4.37 10^5/M/s
Kd [4]: 25 nM
IC50 [1, 10]: 20.6 nM
CC50 ([2]; read-out: CC50): 46.9 µM
selectivity ratio [5]: 2280
t1/2 [9]: 1 min

Structure (SMILES): CN(C(=O)[C@H](Cc1ccccc1)NC(=O)Cc1c[nH]c2c(N)cccc12)c1ccccc1
Ka [3]: 4.76 10^5/M/s
Kd [4]: 139 nM
IC50 [1, 10]: 62.1 nM
CC50 ([2]; read-out: CC50): 101 µM
selectivity ratio [5]: 1630
t1/2 [9]: 15.4 min

Structure (SMILES): Cc1[nH]c2ccccc2c1CC(=O)N[C@@H](Cc1ccccc1)C(=O)N(C)c1ccccc1
Ka [3]: 4.75 10^5/M/s
IC50 [1, 10]: 80 nM
CC50 ([2]; read-out: CC50): 66.7 µM

Structure (SMILES): Cc1[nH]c2ccccc2c1CC(=O)NC(Cc1ccccc1)C(=O)N(C)c1ccccc1 (racemic)
Ka [3]: 3.07 10^5/M/s
IC50 [1, 10]: 55.5 nM
CC50 ([2]; read-out: CC50): 36.8 µM
Activity [6]: inactive
Activity [7]: inactive
Activity [8]: inactive

IC50 ([1]; u87.cd4.ccr5.cxcr4): Not Active
Structure (SMILES): CN(C(=O)[C@@H](Cc1ccccc1)NC(=O)Cc1n[nH]c2c(N)cccc12)c1ccc2[nH]ncc2c1
CC50 [2]: Not Active
